ChEMBL document CHEMBL2176910, “Identification of small molecule inhibitors of amyloid β-induced neuronal apoptosis acting through the imidazoline I(2) receptor” (J Med Chem, 2012)
The source made the active and inactive calls. No cut-off for these calls is given here.

Key:
[1] = molecular target: 5-hydroxytryptamine receptor 2A (Homo sapiens) (UniProt P28223); experiment: Inhibition of radioligand binding to 5HT2A at 10 uM
How it was run: (§1)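 Part of an in vitro radioligand binding panel. Each target was tested against a potent standard radioligand for that site. The read-out was percent inhibition of specific binding, reported as an average value.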

[2] = Inhibition of radioligand binding to N-methyl D-aspartate receptor phencyclidine binding site at 10 uM
How it was run: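 Radioligand binding panel. Values are average percentages of inhibition of specific binding, measured against potent standard ligands for each target.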

Rattus norvegicus = species: Rattus norvegicus; experiment: Displacement of [3H]idazoxan from rat cerebral cortex imidazole receptor 2 at 10 uM in presence of 1 uM yohimbine; format: tissue-based
[3] = molecular target: T1, 5-hydroxytryptamine receptor 1A (Homo sapiens) (UniProt P08908); experiment: Inhibition of radioligand binding to 5HT1A at 10 uM; how it was run: as §1
T1 sequence (whole entry): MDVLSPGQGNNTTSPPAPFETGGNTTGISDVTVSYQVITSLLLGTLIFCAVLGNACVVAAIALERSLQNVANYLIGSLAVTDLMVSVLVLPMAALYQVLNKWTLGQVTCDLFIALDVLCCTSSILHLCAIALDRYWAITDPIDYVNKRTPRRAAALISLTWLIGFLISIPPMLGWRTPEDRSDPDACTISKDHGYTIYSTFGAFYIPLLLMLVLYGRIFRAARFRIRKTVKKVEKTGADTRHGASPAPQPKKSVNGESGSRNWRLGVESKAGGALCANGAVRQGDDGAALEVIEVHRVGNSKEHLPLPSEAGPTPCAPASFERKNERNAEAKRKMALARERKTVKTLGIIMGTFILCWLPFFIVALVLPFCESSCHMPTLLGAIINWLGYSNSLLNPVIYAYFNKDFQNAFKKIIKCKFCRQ

[4] = molecular target: T2, 5-hydroxytryptamine receptor 2C (Homo sapiens) (UniProt P28335); experiment: Inhibition of radioligand binding to 5HT2C at 10 uM; how it was run: as §1
T2 sequence (whole entry): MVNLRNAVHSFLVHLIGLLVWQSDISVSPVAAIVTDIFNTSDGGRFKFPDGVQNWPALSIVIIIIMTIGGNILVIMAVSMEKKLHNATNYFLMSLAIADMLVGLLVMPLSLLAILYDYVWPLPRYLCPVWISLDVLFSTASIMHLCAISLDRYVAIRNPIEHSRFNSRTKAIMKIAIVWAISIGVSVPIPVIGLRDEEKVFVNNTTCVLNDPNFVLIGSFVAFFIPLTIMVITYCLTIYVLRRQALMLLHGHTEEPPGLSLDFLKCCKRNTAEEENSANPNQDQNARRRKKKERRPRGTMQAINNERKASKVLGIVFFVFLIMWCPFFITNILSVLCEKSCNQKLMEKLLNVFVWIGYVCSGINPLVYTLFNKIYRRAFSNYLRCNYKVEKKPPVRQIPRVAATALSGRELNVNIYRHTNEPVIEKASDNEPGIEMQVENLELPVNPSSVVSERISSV

Nischarin = Nischarin (Homo sapiens, UniProt Q9Y2I1); experiment: Inhibition of radioligand binding to imidazole receptor 1 at 10 uM
Sequence of Nischarin (Q9Y2I1 whole entry): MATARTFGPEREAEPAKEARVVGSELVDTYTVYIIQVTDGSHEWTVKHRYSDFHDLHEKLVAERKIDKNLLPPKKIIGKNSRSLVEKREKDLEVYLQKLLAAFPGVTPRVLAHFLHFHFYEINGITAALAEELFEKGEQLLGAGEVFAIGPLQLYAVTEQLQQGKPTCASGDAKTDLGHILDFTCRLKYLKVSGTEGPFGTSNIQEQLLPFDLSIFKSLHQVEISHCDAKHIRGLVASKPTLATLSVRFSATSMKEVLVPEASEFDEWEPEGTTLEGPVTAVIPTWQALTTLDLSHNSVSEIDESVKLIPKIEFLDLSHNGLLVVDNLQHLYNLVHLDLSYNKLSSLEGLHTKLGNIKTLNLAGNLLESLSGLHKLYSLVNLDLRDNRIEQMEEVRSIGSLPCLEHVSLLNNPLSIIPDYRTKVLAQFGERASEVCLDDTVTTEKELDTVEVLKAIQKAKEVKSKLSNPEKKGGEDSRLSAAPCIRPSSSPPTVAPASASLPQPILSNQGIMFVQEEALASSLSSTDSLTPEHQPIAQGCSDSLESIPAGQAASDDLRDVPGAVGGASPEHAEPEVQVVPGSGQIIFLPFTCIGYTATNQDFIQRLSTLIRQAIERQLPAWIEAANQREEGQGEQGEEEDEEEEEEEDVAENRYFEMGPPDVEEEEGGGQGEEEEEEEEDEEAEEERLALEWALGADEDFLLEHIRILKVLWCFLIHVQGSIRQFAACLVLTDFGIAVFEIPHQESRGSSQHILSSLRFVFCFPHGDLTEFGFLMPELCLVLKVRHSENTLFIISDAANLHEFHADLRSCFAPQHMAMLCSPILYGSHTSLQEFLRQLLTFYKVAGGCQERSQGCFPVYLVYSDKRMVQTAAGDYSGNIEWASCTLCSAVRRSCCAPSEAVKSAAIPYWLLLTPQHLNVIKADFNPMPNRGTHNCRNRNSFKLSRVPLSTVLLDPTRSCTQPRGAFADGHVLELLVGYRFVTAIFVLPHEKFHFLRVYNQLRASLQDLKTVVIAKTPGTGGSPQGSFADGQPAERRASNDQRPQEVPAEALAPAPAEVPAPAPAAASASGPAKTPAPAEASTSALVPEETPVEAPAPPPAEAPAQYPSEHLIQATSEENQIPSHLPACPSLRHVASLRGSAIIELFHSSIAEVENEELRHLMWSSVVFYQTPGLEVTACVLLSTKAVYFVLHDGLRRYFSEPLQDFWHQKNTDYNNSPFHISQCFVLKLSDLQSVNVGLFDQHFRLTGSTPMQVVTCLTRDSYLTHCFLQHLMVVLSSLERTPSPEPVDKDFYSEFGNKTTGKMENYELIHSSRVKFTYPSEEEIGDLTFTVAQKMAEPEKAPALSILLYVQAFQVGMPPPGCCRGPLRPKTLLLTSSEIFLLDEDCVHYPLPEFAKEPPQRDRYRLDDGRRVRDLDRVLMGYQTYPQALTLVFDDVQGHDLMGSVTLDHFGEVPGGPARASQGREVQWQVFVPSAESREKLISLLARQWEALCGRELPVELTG

[5] = molecular target: Kappa-type opioid receptor (Homo sapiens) (UniProt P41145); experiment: Inhibition of radioligand binding to KOP receptor at 10 uM; how it was run: as §1
Sequence of Kappa-type opioid receptor (Homo sapiens) (P41145 whole entry): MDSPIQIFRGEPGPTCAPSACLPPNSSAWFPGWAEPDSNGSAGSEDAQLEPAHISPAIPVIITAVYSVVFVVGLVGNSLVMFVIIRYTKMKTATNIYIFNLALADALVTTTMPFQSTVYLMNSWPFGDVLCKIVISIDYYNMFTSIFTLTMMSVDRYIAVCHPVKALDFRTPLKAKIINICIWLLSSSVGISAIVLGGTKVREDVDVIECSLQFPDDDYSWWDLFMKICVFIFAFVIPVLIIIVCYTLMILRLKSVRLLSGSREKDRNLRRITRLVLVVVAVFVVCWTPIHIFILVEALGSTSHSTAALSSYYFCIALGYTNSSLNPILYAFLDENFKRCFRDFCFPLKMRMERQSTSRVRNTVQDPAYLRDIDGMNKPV

[6] = molecular target: Mu-type opioid receptor (Homo sapiens) (UniProt P35372); experiment: Inhibition of radioligand binding to MOP receptor at 10 uM; how it was run: as §1
Sequence of Mu-type opioid receptor (Homo sapiens) (P35372 whole entry): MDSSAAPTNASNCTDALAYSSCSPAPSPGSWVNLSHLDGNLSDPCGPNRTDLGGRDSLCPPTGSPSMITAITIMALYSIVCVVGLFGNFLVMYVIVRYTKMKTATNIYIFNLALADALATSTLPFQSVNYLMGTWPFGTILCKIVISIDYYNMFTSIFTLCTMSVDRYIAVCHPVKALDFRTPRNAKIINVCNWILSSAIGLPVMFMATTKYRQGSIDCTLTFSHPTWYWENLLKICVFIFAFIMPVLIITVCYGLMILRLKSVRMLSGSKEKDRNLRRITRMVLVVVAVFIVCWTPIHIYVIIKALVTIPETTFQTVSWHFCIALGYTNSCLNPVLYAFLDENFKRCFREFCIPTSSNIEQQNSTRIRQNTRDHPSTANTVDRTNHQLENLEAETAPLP

Hippocampal neuron [7] = experiment: Neuroprotective activity in mouse hippocampal neurons assessed as Abeta-induced neuronal apoptosis at 30 uM pre-incubated for 4 hrs before Abeta challenge for 72 hrs by TUNEL assay (reference value: 100%); format: functional; settings: Hippocampus
How it was run: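 Aggregated Aβ (20 μM, 72 h) was applied to primary mouse hippocampal neurons with or without compound at 30 μM. Apoptosis was scored by TUNEL as the percentage of positive nuclei among total nuclei, referred to Aβ alone (100%). Medium-only cells were the negative control and DNase the positive control. n = 4, mean ± SEM, two-tailed Student's test.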

[8] = Inhibition of radioligand binding to Sigma receptor at 10 uM
[9] = molecular target: D(2) dopamine receptor (Homo sapiens) (UniProt P14416); experiment: Inhibition of radioligand binding to D2L receptor at 10 uM; how it was run: as §1
Sequence of D(2) dopamine receptor (Homo sapiens) (P14416 whole entry): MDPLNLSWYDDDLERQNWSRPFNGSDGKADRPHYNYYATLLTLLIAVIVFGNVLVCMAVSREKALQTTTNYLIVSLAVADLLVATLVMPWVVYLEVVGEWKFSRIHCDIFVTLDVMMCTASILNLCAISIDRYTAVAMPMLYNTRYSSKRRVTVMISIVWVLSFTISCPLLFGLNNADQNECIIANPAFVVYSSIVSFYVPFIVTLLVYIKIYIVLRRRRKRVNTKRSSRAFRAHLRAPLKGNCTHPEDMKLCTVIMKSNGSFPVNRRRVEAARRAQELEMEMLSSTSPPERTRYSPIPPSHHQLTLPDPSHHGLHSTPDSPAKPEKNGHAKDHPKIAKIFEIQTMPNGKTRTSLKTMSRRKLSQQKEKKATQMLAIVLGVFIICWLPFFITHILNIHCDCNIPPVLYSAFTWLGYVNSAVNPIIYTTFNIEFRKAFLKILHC

[10] = molecular target: Delta-type opioid receptor (Homo sapiens) (UniProt P41143); experiment: Inhibition of radioligand binding to DOP receptor at 10 uM; how it was run: as §1
Sequence of Delta-type opioid receptor (Homo sapiens) (P41143 whole entry, the tested form may be a part): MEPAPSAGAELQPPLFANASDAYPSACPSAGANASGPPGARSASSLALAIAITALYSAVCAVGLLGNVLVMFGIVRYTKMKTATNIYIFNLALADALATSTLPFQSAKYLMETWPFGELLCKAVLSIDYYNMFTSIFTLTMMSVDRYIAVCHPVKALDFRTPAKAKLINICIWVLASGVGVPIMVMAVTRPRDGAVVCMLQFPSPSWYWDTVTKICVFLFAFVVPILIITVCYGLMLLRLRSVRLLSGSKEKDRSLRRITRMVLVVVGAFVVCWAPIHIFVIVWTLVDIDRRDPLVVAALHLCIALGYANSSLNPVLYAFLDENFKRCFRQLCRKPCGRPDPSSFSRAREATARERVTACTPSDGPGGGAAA

Hippocampal neuron [11] = experiment: Neuroprotective activity against Abeta-induced neuronal apoptosis in mouse hippocampal neurons assessed as reduction in DNA fragmentation at 30 uM pre-incubated for 4 hrs before Abeta challenge for 72 hrs by immunofluorescence microscopy; format: functional, tissue-based; settings: Hippocampus
How it was run: (§2)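 Primary mouse hippocampal neurons were exposed to Aβ (20 μM, 72 h) alone or with compound. Double immunofluorescence microscopy was then run for DNA fragmentation (TUNEL, green) and total neuronal nuclei (NeuN, red), with merged images. DNase-treated cells served as positive control.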

Hippocampal neuron [12] = experiment: Neuroprotective activity against Abeta-induced neuronal apoptosis in mouse hippocampal neurons assessed as reduction in total neuronal nuclei level at 30 uM pre-incubated for 4 hrs before Abeta challenge for 72 hrs by immunofluorescence microscopy; format: functional, tissue-based; settings: Hippocampus; how it was run: as §2
[13] = molecular target: T3, 5-hydroxytryptamine receptor 3A (Homo sapiens) (UniProt P46098); experiment: Inhibition of radioligand binding to 5HT3 at 10 uM; how it was run: as §1
T3 sequence (whole entry): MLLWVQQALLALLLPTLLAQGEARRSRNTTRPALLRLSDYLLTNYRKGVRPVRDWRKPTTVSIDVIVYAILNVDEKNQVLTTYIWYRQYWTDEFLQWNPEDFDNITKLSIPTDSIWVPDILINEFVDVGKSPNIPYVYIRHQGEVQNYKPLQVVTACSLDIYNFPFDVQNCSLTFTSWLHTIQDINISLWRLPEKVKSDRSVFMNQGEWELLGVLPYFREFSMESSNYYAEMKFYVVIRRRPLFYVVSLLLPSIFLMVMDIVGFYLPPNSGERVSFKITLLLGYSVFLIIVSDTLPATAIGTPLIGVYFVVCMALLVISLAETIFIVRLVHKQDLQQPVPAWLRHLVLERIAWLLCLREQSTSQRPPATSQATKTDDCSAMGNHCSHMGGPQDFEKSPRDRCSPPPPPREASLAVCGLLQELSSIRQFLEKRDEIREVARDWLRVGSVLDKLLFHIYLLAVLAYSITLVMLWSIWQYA

Sequence of 5-hydroxytryptamine receptor 2A (Homo sapiens) (P28223 whole entry): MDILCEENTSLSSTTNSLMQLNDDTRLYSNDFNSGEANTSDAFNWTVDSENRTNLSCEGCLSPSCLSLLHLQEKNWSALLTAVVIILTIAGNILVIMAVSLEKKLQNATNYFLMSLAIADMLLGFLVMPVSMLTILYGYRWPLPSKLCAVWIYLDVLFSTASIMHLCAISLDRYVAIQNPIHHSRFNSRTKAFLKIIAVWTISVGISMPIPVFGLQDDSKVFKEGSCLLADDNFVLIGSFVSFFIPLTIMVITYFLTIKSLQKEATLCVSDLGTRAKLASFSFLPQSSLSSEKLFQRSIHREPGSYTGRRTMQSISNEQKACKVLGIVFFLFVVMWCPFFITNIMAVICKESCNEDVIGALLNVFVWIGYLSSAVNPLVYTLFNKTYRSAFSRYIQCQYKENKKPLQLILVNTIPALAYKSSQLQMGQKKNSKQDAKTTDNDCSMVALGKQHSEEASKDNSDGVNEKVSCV

| Structure (SMILES) | inhibition [1] | inhibition [2] | inhibition (Rattus norvegicus) | inhibition [3] | inhibition [4] | inhibition (Nischarin) | inhibition [5] | inhibition [6] | Activity (Hippocampal neuron [7]) | inhibition [8] | inhibition [9] | inhibition [10] | Activity (Hippocampal neuron [11]) | Activity (Hippocampal neuron [12]) | inhibition [13] |
| --- | --- | --- | --- | --- | --- | --- | --- | --- | --- | --- | --- | --- | --- | --- | --- |
| NCC12CCC3CC(CC3C1)C2 (stereo not given) | < 20% | inactive | 34% | < 20% | < 20% | < 20% | < 20% | < 20% | Active | 39% | < 20% | < 20% | Active | Active | < 20% |
| CN(C)C(CN)c1ccccc1Cl (stereo not given) | < 20% | inactive | 43% | < 20% | < 20% | < 20% | < 20% | < 20% | Active | < 20% | < 20% | < 20% | Active | Active | < 20% |
| CN1CCNC(c2ccccc2)C1 (stereo not given) | < 20% | inactive | 41% | < 20% | < 20% | 36% | < 20% | < 20% | Active | < 20% | < 20% | < 20% | Active | Active | < 20% |
